Test results from ChEMBL document CHEMBL1250496, “Novel 6,12-disubstituted chrysene as potent anticancer agent: synthesis, in vitro and in vivo study” (Eur J Med Chem, 2010).
pIC50: −log10 of the molar value.

Columns and labels:
[1] = system: PC-3; experiment: Cytotoxicity against human PC3 cells after 72 hrs by MTT assay; format: functional, cell-based
How it was run: (§1)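 Cells were exposed continuously to drug for 72 h, with dilutions made in RPMI 1640 + 10% FBS and final solvent below 0.625%. Relative growth was read by MTT, and IC50 was reported in μM.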

[2] = system: HL-60; experiment: Cytotoxicity against human HL60 cells after 72 hrs by MTT assay; format: functional, cell-based; conditions: HL-60, 72 h; how it was run: as §1
[3] = system: MCF7; experiment: Cytotoxicity against human MCF7 cells after 72 hrs by MTT assay; format: functional, cell-based; how it was run: as §1
[4] = system: HT-29; experiment: Cytotoxicity against human HT-29 cells after 72 hrs by MTT assay; format: functional, cell-based; how it was run: as §1
[5] = Cytotoxicity against human BRO cells after 72 hrs by MTT assay; format: functional, cell-based; how it was run: as §1
[6] = system: SK-OV-3; experiment: Cytotoxicity against human SKOV3 cells after 72 hrs by MTT assay; format: functional, cell-based; how it was run: as §1
[7] = system: P388; experiment: Cytotoxicity against mouse P388 cells after 72 hrs by MTT assay; format: functional, cell-based; how it was run: as §1
[8] = system: Mus musculus; experiment: Toxicity in mouse assessed as weight loss at 40 mg/kg, ip; format: organism-based; set-up: dose 40 mg/kg, route intraperitoneal; conditions: in vivo
[9] = system: SK-OV-3; experiment: Antitumor activity against human SKOV3 xenografted in mouse assessed as reduction in tumor volume at 40 mg/kg, ip for 5 days; format: functional; set-up: scale not given: the % may be the effect or the level left; conditions: route intraperitoneal
How it was run: (§2)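 Female nu/nu mice, 6-10 weeks old. SKOV-3 cells were harvested at 80% confluence with viability >90% by trypan blue, washed, resuspended in PBS and given i.p. at 0.65 × 10^6 per mouse. Mice were sacrificed at 7 weeks and tumors counted and total volume measured per mouse.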

[10] = system: SK-OV-3; experiment: Antitumor activity against human SKOV3 xenografted in mouse assessed as reduction in tumor number at 40 mg/kg, ip for 5 days; format: functional; set-up: scale not given: the % may be the effect or the level left; conditions: route intraperitoneal; how it was run: as §2

Row | Compound | pIC50 ([1]; Homo sapiens, PC-3, 72 h) | pIC50 [2] | pIC50 ([3]; Homo sapiens, MCF7, 72 h) | pIC50 ([4]; Homo sapiens, HT-29, 72 h) | pIC50 ([5]; Homo sapiens, BRO, 72 h) | pIC50 ([6]; Homo sapiens, SK-OV-3, 72 h) | pIC50 ([7]; Mus musculus, P388, 72 h) | pIC50 ([5]; bro) | pIC50 ([7]; p388) | pIC50 ([1]; pc-3) | Activity [8] | pIC50 ([3]; mcf7) | Activity [9] | pIC50 ([4]; ht-29) | Activity [10] | pIC50 ([6]; sk-ov-3)
1 | O=C(CCC(=O)N1CCCCC1)Nc1cc2c3ccccc3ccc2c2ccccc12 | 4.30 | 4.73 | 4.61 | 4.48 | < 4.00 | 4.68 |  |  |  |  |  |  |  |  |  | 
2 | O=C(CCC(=O)N1CCCCC1)Nc1cc2c3ccccc3c(NC(=O)CCC(=O)N3CCCCC3)cc2c2ccccc12 | 4.61 | 4.60 | 4.68 | 4.39 | 4.35 | 4.66 | 4.42 |  |  |  |  |  |  |  |  | 
3 | CN1CCN(C(=O)CCC(=O)Nc2cc3c4ccccc4c(NC(=O)CCC(=O)N4CCN(C)CC4)cc3c3ccccc23)CC1 | 4.81 | 4.38 | 4.12 | 4.18 | 4.24 | 4.14 | 4.01 |  |  |  |  |  |  |  |  | 
4 | CN1CCN(CCCCNc2cc3c4ccccc4c(NCCCCN4CCN(C)CC4)cc3c3ccccc23)CC1 | 5.92 | 6.05 | 5.77 | 5.68 |  | 6.05 |  | 5.42 | 5.77 |  |  |  |  |  |  | 
5 | CN1CCN(CCCCNc2cc3c4ccccc4c(NCCCCN4CCN(C)CC4)cc3c3ccccc23)CC1.Cl |  |  |  |  |  |  |  | 6.22 | 6.10 | 5.68 | 5% | 5.92 | 47% | 5.80 | 35% | 6.00
6 | c1ccc2c(c1)ccc1c3ccccc3c(NCCCCN3CCCCC3)cc21 | 5.43 | 5.96 | 5.64 | 5.62 | 5.47 | 5.36 | 5.66 |  |  |  |  |  |  |  |  | 
7 | CN1CCN(CCCCNc2cc3c4ccccc4ccc3c3ccccc23)CC1 | 5.00 | 5.28 | 5.19 | 4.84 | 4.86 | 5.08 | 4.71 |  |  |  |  |  |  |  |  | 
8 | c1ccc2c(c1)c(NCCCCN1CCCCC1)cc1c3ccccc3c(NCCCCN3CCCCC3)cc21 | 6.10 | 6.10 | 5.85 | 5.92 | 5.77 | 5.72 | 5.70 |  |  |  |  |  |  |  |  | 
9 | CN1CCN(C(=O)CCC(=O)Nc2cc3c4ccccc4ccc3c3ccccc23)CC1 | 4.74 | 5.02 | 5.15 | 5.03 | 4.38 | 4.95 | 5.22 |  |  |  |  |  |  |  |  | 
